Assay [1] addresses T1, Cell division protein FtsZ (Escherichia coli K-12, UniProt P0A9A6).
T1 sequence (P0A9A6 whole entry): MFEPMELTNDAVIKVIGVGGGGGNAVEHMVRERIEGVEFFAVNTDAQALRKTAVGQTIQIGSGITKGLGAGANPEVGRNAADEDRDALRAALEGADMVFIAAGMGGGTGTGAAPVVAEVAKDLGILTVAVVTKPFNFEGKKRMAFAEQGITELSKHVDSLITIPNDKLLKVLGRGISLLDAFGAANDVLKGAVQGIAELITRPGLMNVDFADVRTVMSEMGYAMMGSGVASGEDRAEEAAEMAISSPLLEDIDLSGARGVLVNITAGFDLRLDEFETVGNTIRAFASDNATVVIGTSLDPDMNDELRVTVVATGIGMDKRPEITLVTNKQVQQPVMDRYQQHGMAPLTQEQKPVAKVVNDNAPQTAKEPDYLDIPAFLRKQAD
Briefly: Binding affinity to Escherichia coli FtsZ at 25 degC by fluorescence anisotropy assay. Conditions: read-out: Kd. A general note: In fluorescence polarisation assays a small probe gives low polarisation when free and higher when bound to something large.

In assay [2] the test system is T2, Cell division protein FtsZ (Staphylococcus aureus), P0A031 [G196A].
T2 sequence (whole entry): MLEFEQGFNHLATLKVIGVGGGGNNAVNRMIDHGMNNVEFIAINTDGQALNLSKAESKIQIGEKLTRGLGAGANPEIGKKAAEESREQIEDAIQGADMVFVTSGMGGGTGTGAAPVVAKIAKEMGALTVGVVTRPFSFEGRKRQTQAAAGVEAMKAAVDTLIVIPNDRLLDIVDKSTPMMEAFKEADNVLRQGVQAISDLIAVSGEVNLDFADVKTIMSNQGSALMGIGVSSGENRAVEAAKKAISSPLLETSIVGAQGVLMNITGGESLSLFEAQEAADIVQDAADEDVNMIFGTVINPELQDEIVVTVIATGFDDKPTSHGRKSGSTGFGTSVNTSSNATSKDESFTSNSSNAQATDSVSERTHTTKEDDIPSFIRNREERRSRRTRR
Briefly: Binding affinity to Staphylococcus aureus FtsZ G196A mutant self-polymerization at 10 ug/mL by microtiter plate-based light scattering assay.

For assay [3], the target named is T3, Cell division protein FtsZ (Staphylococcus aureus) (UniProt P0A031).
T3 sequence (whole entry): T2 sequence (whole entry) with A196G
The assay can be described thus: Stimulation of Staphylococcus aureus FtsZ self-polymerization by microtiter plate-based light scattering assay.

For a further assay, the system named is Staphylococcus aureus. Briefly: Antimicrobial activity against methicillin-resistant Staphylococcus aureus Mu3 incubated for 24 hrs by broth microdilution method. The settings on record: Mu3, 24 h. Format: functional. In general terms: Dilution methods test growth across graded concentrations, often in twofold steps.
For another assay, the system named is Enterococcus faecalis. The assay can be described thus: Stimulation of Enterococcus faecalis FtsZ self-polymerization by microtiter plate-based light scattering assay.
Assay [4] can be described thus: Selectivity index, ratio of Kd for Enterococcus faecalis FtsZ to Kd for Staphylococcus aureus FtsZ. The gist of the method: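 Buffer was 50 mM Tris·HCl pH 7.4, 50 mM KCl, 2 mM magnesium acetate. Kd came from nonlinear least-squares fits, and the index is the ratio of the two Kd values.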
Assay [5] concerns the target T4, Cell division protein FtsZ (Escherichia coli K-12) (UniProt P0A9A6).
T4 sequence (whole entry): T1 sequence (P0A9A6 whole entry)
Briefly: Stimulation of Escherichia coli FtsZ self-polymerization by microtiter plate-based light scattering assay.

Assay [6] addresses T3, Cell division protein FtsZ (Staphylococcus aureus). The assay can be described thus: Stimulation of Staphylococcus aureus FtsZ assembly and bundling at 20 ug/mL by transmission electron microscopy. Summed up: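 SaFtsZ polymerized with 20 μg/mL compound under light-scattering assay conditions (10 μM protein, 1 mM GTP, 1 mM CaCl2, pH 7.4). Reaction diluted 1:10 in polymerization buffer, applied to glow-discharged Formvar/carbon grids, negatively stained with 1% phosphotungstic acid for 1 min, and imaged by TEM at 80 kV.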

The next assay relates to Klebsiella pneumoniae. The assay can be described thus: Antimicrobial activity against Klebsiella pneumoniae ATCC 13883 incubated for 24 hrs by broth microdilution method. Type of assay: functional. The settings on record: ATCC 13883, 24 h. Summed up: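 CLSI broth microdilution. Log-phase bacteria at 10⁵ CFU/mL were added to 2-fold serial dilutions (64 to 0.016 μg/mL) in cation-adjusted Mueller-Hinton broth. Plates were incubated aerobically for 24 h at 37 °C and growth was read as OD600. MIC is the lowest concentration giving 90% growth inhibition.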

Residue numbers refer to the chain shown, from its start. In brackets after ≈: the same amount, converted by molar mass. Activity calls are given as the source filed them.

As to `CC(C)(C)c1ccc(-c2cccc(CNC(=N)N)c2)cc1`, in [1], the Kd (commonly a measure of binding affinity in units of concentration) is 3.8 µM. Also, the outcome in assay [2] and in assay [6] was Active. Also, the Activity result (in assay [3]; in the assay on Enterococcus faecalis; in assay [5]) was “Dose-dependent effect” each time. In addition, the minimum inhibitory concentration (MIC) (as a rule, the smallest concentration in the dilution series that meets the test's criterion for growth inhibition) stood at 1 µg/mL (≈ 3.55 µM) with Staphylococcus aureus and 32 µg/mL (≈ 114 µM) in the assay with Klebsiella pneumoniae. Also, the Ratio in assay [4] is 6.

The values above are taken from ChEMBL document CHEMBL2176974, “A bactericidal guanidinomethyl biaryl that alters the dynamics of bacterial FtsZ polymerization” (J Med Chem, 2012).
